Data taken from ChEMBL document CHEMBL1212751, “Pharmacokinetics of artemether-lumefantrine and artesunate-amodiaquine in children in Kampala, Uganda” (Antimicrob Agents Chemother, 2010).
Each block holds one molecule with its values, some of them ahead of it.

Experiments:
Homo sapiens [1] = test: AUC (0-infinity) in healthy human adult assessed as desethylamodiaquine level at 600 mg administered as single dose; assay type: ADME, organism-based, Plasma; set-up: dose 600 mg, time infinity; conditions: in vivo
Homo sapiens [2] = test: AUC (0-120 hrs) in Ugandan children patient with uncomplicated malaria assessed as desethylamodiaquine level at 10 mg/kg, perorally qd on first 2 days and then 5 mg/kg, perorally on third day co-administered with artesunate at 4 mg/kg, perorally bid for 3 days; assay type: ADME, organism-based, Plasma; set-up: dose 10 mg/kg, time < 120 hr, route oral; conditions: in vivo, po
[3] = AUC (0-8 hrs) in Ugandan children patient with uncomplicated malaria at 10 mg/kg, perorally qd on first 2 days and then 5 mg/kg, perorally on third day co-administered with artesunate at 4 mg/kg, perorally bid for 3 days; assay type: ADME, organism-based; set-up: dose 10 mg/kg, time < 8 hr, route oral; conditions: human, plasma, po
[4] = AUC (0-infinity) in Ugandan children patient with uncomplicated malaria at 10 mg/kg, perorally qd on first 2 days and then 5 mg/kg, perorally on third day co-administered with artesunate at 4 mg/kg, perorally bid for 3 days; assay type: ADME, organism-based; set-up: dose 10 mg/kg, time infinity, route oral; conditions: human, plasma, po
How it was run: (§1)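 Oral AQ-AS was given for 3 days with food and fat to Ugandan children aged 5–13 y (n = 21). Venous blood was drawn pre-last dose and at 2, 4, 8, 24 and 120 h after it. For AQ-DEAQ, plasma was cold-centrifuged at 3,000 × g for 15 min and stored at −80°C. AUC0-∞ used trapezoids plus Clast/λz, with λz usually from the last three points.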

Homo sapiens [5] = test: Half life in Ugandan children patient with uncomplicated malaria assessed as desethylamodiaquine level at 10 mg/kg, perorally qd on first 2 days and then 5 mg/kg, perorally on third day co-administered with artesunate at 4 mg/kg, perorallybid for 3 days; assay type: ADME, organism-based; conditions: in vivo, po; how it was run: as §1
Homo sapiens [6] = test: Plasma concentration in Gabonian malarial children aged 6 months to 10 years assessed as desethylamodiaquine level at 30 mg/kg measured on third day post dose; conditions: in vivo
[7] = Half life in Ugandan children patient with uncomplicated malaria at 10 mg/kg, perorally qd on first 2 days and then 5 mg/kg, perorally on third day co-administered with artesunate at 4 mg/kg, perorally bid for 3 days; assay type: ADME, organism-based; conditions: human, in vivo, po; how it was run: as §1
[8] = Cmax in Ugandan children patient with uncomplicated malaria at 10 mg/kg, perorally qd on first 2 days and then 5 mg/kg, perorally on third day co-administered with artesunate at 4 mg/kg, perorally bid for 3 days; assay type: ADME, organism-based; set-up: dose 10 mg/kg, route oral; conditions: human, in vivo, po; how it was run: as §1
[9] = AUC (0-infinity) in healthy human adult at 600 mg administered as single dose; assay type: ADME, organism-based; set-up: dose 600 mg, time infinity; conditions: plasma
Homo sapiens [10] = test: AUC (0-infinity) in Ugandan children patient with uncomplicated malaria assessed as desethylamodiaquine level at 10 mg/kg, perorally qd on first 2 days and then 5 mg/kg, perorally on third day co-administered with artesunate at 4 mg/kg, perorally bid for 3 days; assay type: ADME, organism-based, Plasma; set-up: dose 10 mg/kg, time infinity, route oral; conditions: in vivo, po; how it was run: as §1
Homo sapiens [11] = test: Cmax in Ugandan children patient with uncomplicated malaria assessed as desethylamodiaquine level at 10 mg/kg, perorally qd on first 2 days and then 5 mg/kg, perorally on third day co-administered with artesunate at 4 mg/kg, perorally bid for 3 days; assay type: ADME, organism-based; set-up: dose 10 mg/kg, route oral; conditions: in vivo, po; how it was run: as §1
Homo sapiens [12] = test: Plasma concentration in Nigerian human adult malaria patient assessed as desethylamodiaquine level at 25 mg/kg measured on seventh day post dose; conditions: in vivo
[13] = Half life in Ugandan children patient with uncomplicated malaria administered twice daily for 3 days as 20/120 mg tablets containing artemether-lumefantrine combination; assay type: ADME, organism-based; conditions: human, in vivo, po
How it was run: (§2)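 Children (5–13 y, n = 20) took AL twice daily for 3 days by weight band (20–24 kg, 2 tablets; 25–34 kg, 3; >34 kg, 4), each dose with 250 ml milk (3.3 g fat). Plasma was sampled 0–120 h after the morning last dose. AR and DHA were measured by LC-MS/MS; LR by HPLC-UV (LLOQ 25 ng/ml). Values below LLOQ were treated as missing.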

Homo sapiens [14] = test: Cmax in Ugandan children patient with uncomplicated malaria assessed as dihydroartemisin administered twice daily for 3 days as 20/120 mg tablets containing artemether-lumefantrine combination; assay type: ADME, organism-based; set-up: dose 120 mg; conditions: in vivo, po, 72 h; how it was run: as §2
[15] = Cmax in Ugandan children patient with uncomplicated malaria administered twice daily for 3 days as 20/120 mg tablets containing artemether-lumefantrine combination; assay type: ADME, organism-based; set-up: dose 120 mg; conditions: human, in vivo, oral; how it was run: as §2
[16] = AUC (0-infinity) in Ugandan children patient with uncomplicated malaria administered twice daily for 3 days as 20/120 mg tablets containing artemether-lumefantrine combination; assay type: ADME, organism-based; set-up: dose 120 mg, time infinity; conditions: human, plasma, po; how it was run: as §2
Homo sapiens [17] = test: AUC (0-infinity) in Ugandan children patient with uncomplicated malaria assessed as dihydroartemisin administered twice daily for 3 days as 20/120 mg tablets containing artemether-lumefantrine combination; assay type: ADME, organism-based, Plasma; set-up: dose 120 mg, time infinity; conditions: in vivo, po, 72 h; how it was run: as §2
Homo sapiens [18] = test: Half life in Ugandan children patient with uncomplicated malaria assessed as dihydroartemisin administered twice daily for 3 days as 20/120 mg tablets containing artemether-lumefantrine combination; assay type: ADME, organism-based; conditions: in vivo, po, 72 h; how it was run: as §2
[19] = AUC (0-infinity) in Ugandan children patient with uncomplicated malaria at 4 mg/kg, perorally […] for 3 days co-administered with amodiaquine at 10 mg/kg, perorally qd on first 2 days and then 5 mg/kg, perorally on third day; assay type: ADME, organism-based; set-up: dose 4 mg/kg, route oral, time infinity; conditions: human, plasma, po
How it was run: (§3)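 Ugandan children aged 5–13 y with uncomplicated malaria (n = 21) were dosed once daily for 3 days, with food and fat. Venous plasma was sampled before the last dose and 2, 4, 8, 24 and 120 h after it, cold-centrifuged and stored at −80°C. AS and DHA were measured by solid-phase extraction LC-MS/MS (positive ion mode). AUC0-∞ used the linear up-log down trapezoidal rule; Cmax was observed.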

Homo sapiens [20] = test: Cmax in Ugandan children patient with uncomplicated malaria assessed as dihydroartemisinin level at 4 mg/kg, perorally […] for 3 days co-administered with amodiaquine at 10 mg/kg, perorally qd on first 2 days and then 5 mg/kg, perorally on third day; assay type: ADME, organism-based; set-up: dose 4 mg/kg, route oral; conditions: in vivo, po; how it was run: as §3
[21] = Cmax in Ugandan children patient with uncomplicated malaria at 4 mg/kg, perorally […] for 3 days co-administered with amodiaquine at 10 mg/kg, perorally qd on first 2 days and then 5 mg/kg, perorally on third day; assay type: ADME, organism-based; set-up: dose 4 mg/kg, route oral; conditions: human, in vivo, po; how it was run: as §3
Homo sapiens [22] = test: AUC (0-infinity) in Ugandan children patient with uncomplicated malaria assessed as dihydroartemisinin level at 4 mg/kg, perorally […] co-administered with amodiaquine at 10 mg/kg, perorally qd on first 2 days and then 5 mg/kg, perorally on third day; assay type: ADME, organism-based, Plasma; set-up: dose 4 mg/kg, time infinity, route oral; conditions: in vivo, po; how it was run: as §3
Homo sapiens [23] = test: Half life in Ugandan children patient with uncomplicated malaria assessed as dihydroartemisinin level at 4 mg/kg, perorally bid for 3 days co-administered with amodiaquine at 10 mg/kg, perorally qd on first 2 days and then 5 mg/kg, perorally on third day; assay type: ADME, organism-based; conditions: in vivo, po
How it was run: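 Ugandan children aged 5–13 y (n = 21) were dosed with food and fat. Venous blood (3 ml) was drawn before the last dose and at 2, 4, 8, 24 and 120 h after it. Samples were iced, cold-centrifuged within 30 min, and the plasma was stored at −80°C. DHA was assayed by SPE LC-MS/MS in positive ion mode. λz came from terminal regression, usually the last three points. Values are geometric means (90% CIs).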

- AUC (Homo sapiens [1]): 8437 ng·h/mL
- AUC (Homo sapiens [2]): 11242 ng·h/mL
- AUC at 8 h [3]: 28.9 ng·h/mL
- AUC(0-inf) [4]: 39.3 ng·h/mL
- t1/2 (Homo sapiens [5]): 60 h
- Concentration (Homo sapiens [6]): 149 ng/mL
- half-life [7]: 3.3 h
- Cmax [8]: 5.2 ng/mL
- AUC(0-inf) [9]: 154 ng·h/mL
- AUC (Homo sapiens [10]): 14770 ng·h/mL
- Cmax (Homo sapiens [11]): 235 ng/mL
- Concentration (Homo sapiens [12]): 62 ng/mL
Compound: CCN(CC)Cc1cc(Nc2ccnc3cc(Cl)ccc23)ccc1O.Cl

- half-life [13]: 3.9 h
- Cmax (Homo sapiens [14]): 119 ng/mL
- Cmax [15]: 34 ng/mL
- AUC(0-inf) [16]: 168 ng·h/mL
- AUC (Homo sapiens [17]): 382 ng·h/mL
- t1/2 (Homo sapiens [18]): 1.9 h
Compound: CO[C@H]1O[C@@H]2O[C@@]3(C)CC[C@H]4[C@H](C)CC[C@@H]([C@H]1C)[C@@]24OO3 [ARTEMETHER]

- AUC(0-inf) [19]: 113 ng·h/mL
- Cmax (Homo sapiens [20]): 473 ng/mL
- Cmax [21]: 51.3 ng/mL
- AUC (Homo sapiens [22]): 1404 ng·h/mL
- t1/2 (Homo sapiens [23]): 1.3 h
Compound: C[C@H]1[C@H](OC(=O)CCC(=O)O)O[C@@H]2O[C@@]3(C)CC[C@H]4[C@H](C)CC[C@@H]1[C@@]24OO3 [ARTESUNATE]

- half-life [13]: 32.7 h
- Cmax [15]: 6760 ng/mL
- AUC(0-inf) [16]: 210000 ng·h/mL
Compound: CCCCN(CCCC)CC(O)c1cc(Cl)cc2c1-c1ccc(Cl)cc1/C2=C/c1ccc(Cl)cc1 (stereo unspecified) [LUMEFANTRINE]
